Test results reported in the RNAGym collection of RNA variant scans (doi:10.1038/nmeth.2970).

B1: NELF-E aptamer (parent)
chain: CCCAACGACUGCCGAGCGAGAUUACGCUUGAGCGCCCCACUGAGGAUGCCCACGGGCGAUUGGGGCACGG

Variants of: B1
Assay: HiTS-RAP
Conditions: with NELF-E (Drosophila)
How it was run: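 Kd came from weighted Hill fits to the first binding curve, with intensities normalised to sequencing intensity and averaged per sequence, keeping only fits whose variance was below 1,000,000. That curve was imaged on an Illumina GAIIx flowcell, where sequenced aptamer DNA templates with a T7 promoter and ter site had been transcribed in situ by T7 RNA polymerase and halted by GST-Tus (30 minutes, 37°C). Before each image, clusters equilibrated for 30 minutes at room temperature with NELF-E-mOrange at 0.064 to 1000 nM in HEPES binding buffer.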

Variant	Kd [nM]
A8U G20U	6.62
A21G U28C	6.03
A8G C9U	5.53
G7U G26A	5.82
G7U G26U	6.93
C51U A52G	7.06
G7U C37A	20.8
A5U G64A	8.76
A21G	5.04
C13G A59G	12.2
U29G G58U	8.12
G7U C51U	7.54
C13G C27U	4.45
A24G U41G	5.63
C13U G34A	6.99
A4U C37U	9.84
A4G G34U	6.59
A8U C25U	6.08
A8G G16U	6.76
U41G G65A	6.9
C66G	4.38
C25U U29G	6.54
C13U G26A	4.43
U41G G64A	6.38

Variant	Kd [nM]
A8G A21U	5.17
C6A U23G	7.03
C9G G45A	35.6
U29G A39U	26.4
C53G G54U	4.24
A67G	5.33
A4G C25G	5.98
A46U U47G	5.55
U10G U28A	4.53
G11U G54A	14.1
C9G U41C	80.7
G14A C51U	7.06
G14U A52U	15.8
U10G C50A	16.6
A31G G54A	18.4
A4U C12U	5.44
C6G U60G	5.7
G14U C40G	9.9
G14U U47A	9.21
U29G U61A	28.1
U22G C36U	6.89
A8G C51U	6.89
G18U U29G	7.47
A5G U29G	6.19

Variant	Kd [nM]
G7U A52G	4.13
A8U A31G	8.05
A5G A39G	13.2
G45A	47.8
A5C U23G	7.92
A31G G32U	4.81
G16U A67G	5.58
C17G U41G	4.85
C17G C38U	7.29
C9G A43G	30.4
C9A U10G	5.43
A5U U61A	41.2
C40A	71.3
A5G G63A	14.1
C17G C57U	5.45
A4U G26A	4.14
G11U C12U	4.76
C6G A59G	54.9
A4G G32U	5.95
C17G U22C	5.02
C9G U28A	5.64
C6G C51U	7.16
A39G G63A	87.1
G26U U41G	6.71

Variant	Kd [nM]
U60G	5.2
U22G C50G	7.97
U22G C50A	19.3
A4U G18A	4.13
C13G U60G	5.12
A4U U29C	5.56
A5G U23G	6.21
A5G U23C	5.22
U22G A59G	76.4
G11U C13U	6.19
U29G C53U	3.72
C12G G34A	7.36
U10G G64C	6.95
U10G G64A	7.4
A4U A5G	5.88
G14U U61A	36
U23G G45U	6.11
C13G G64U	8.93
C13G G64C	5.83
U22G C37G	7.01
C13A U23G	5.96
C33G	5.4
U23G A39G	8.65
U22A	5.46

Variant	Kd [nM]
C6U G14U	7.02
C6A G11U	6.57
C9U G16U	7.34
U10G G30U	5.29
U10G G30A	4.59
C9G G56U	6.71
A4C C6G	8.66
A46U A59G	60.5
G11A U41G	6.14
A4G C12G	5.9
C13U U29G	5.14
C13G G62U	7.22
C6A C17G	7.95
A4G A5U	5.91
G42U	10.5
A4U A67G	5.89
A52U U61A	90.9
A4G U10G	5.09
U22G U47A	11.3
U10G G16A	5.62
A4U C6U	6.4
C13U A39G	7.82
A5U U41A	80.9
C12A A24G	5.99

Variant	Kd [nM]
G69A	4.82
U47A G54A	15.1
A24G G26U	6.2
A24G G26A	5.08
G11A C13G	6.15
G7U G56A	9.43
C6A G7U	6.56
C6G G54U	9.57
C6G G54A	12.5
A8U C9G	6.03
C6G U28G	6.54
C9G C27U	4.83
A43G A59G	69
C9G A39G	9.62
A5U G16U	6.86
A8U C57U	5.42
A4G A31U	6.57
A4G A31C	4.18
C9U C13U	5.14
U23G G65A	4.87
C17G G30A	3.42
U41G G55A	7.84
A19G G55A	7.92
C17G A24G	5.52

Variant	Kd [nM]
G16A U29G	5.1
G63A	12.8
G11U C25G	4.89
A4G G65U	6.71
A31G C51U	7.88
G14U G26A	5.3
U47G G48U	6.17
A5G C25G	6.52
U29G C36G	8.06
C13G A24U	7.79
U23G G62U	9.09
U29G G30A	5.05
U41A	73.7
U10G G65A	4.82
U10G G65C	17
A8G G63U	11
A8G G63A	16.1
U23G A67G	6.23
A21U A24G	5
A4C A8G	6.82
C12G G20U	7.97
A4G A52C	6.42
C9G G14U	6.47
C9G G55A	10.3

Variant	Kd [nM]
U41G A52G	4.52
A4G G64C	7.19
C12G U28G	8.85
A19G A59G	36.8
C13U A15U	4.83
U22G G48A	9.21
U10G C17A	5.07
C13U G64A	8.04
C13G G48U	6.97
C13U C25G	4.69
C6G C37U	23.4
G16U A24G	7.15
U10G C51G	4.43
A5C C9G	7.82
A8U G63A	15.3
G20U A24G	6.87
G11U A24U	5.45
C13G G63A	20.2
U22G U23A	6.19
G7A A8C	5.87
C25G U29G	6.18
U23C	4.16
A8G U47A	10.9
A4G A8C	6.29

Variant	Kd [nM]
G11U G14A	6.87
C6G G63U	10.8
C17U U22G	4.67
U23G C53G	7.15
A24G A46G	11.5
U10G U41A	82.6
G7U A67G	7.45
A4G C51A	9.97
G16U U28G	6.45
U22G A52U	17.5
C12A	4.42
C6G G42U	13.8
A24G U47A	13
C13U A67U	3.81
C6G C9G	5.38
U22A A24G	7.66
C57A	13.9
C57G	6.36
A4G G11A	6.4
C13G C66U	5.32
A4G G45U	8.32
G14U A21G	6.69
C17G A31G	5.92
C17U G34A	5.49

Variant	Kd [nM]
G14A A19G	5.88
G14U U29G	6.2
A4G C33U	5.81
G11U A19U	7.3
A8U C53U	3.63
G11U	5.7
A19G A67G	5.94
A39U C40G	5.95
A4G G20U	7.1
G62A	16.9
C13G U47A	11.8
C6G G26A	4.39
A24G C33U	5.71
G26A	4.05
U22A U23G	5.34
A5G A67G	6.71
A5G A67U	7.84
A8G A39G	12.8
G11U U22G	6.4
A8G G48A	11.7
A4G G18U	5.96
U23G U60C	11.9
C9G C50A	23.5
C13G G14U	5.85

Variant	Kd [nM]
U29G C49U	22.4
C6G U61G	7
A4U C17U	5.01
A5G G55A	11.2
A5G G55U	7.72
G14U G65A	6.7
G70C	4.44
A8C U22G	7.46
C12G A39G	10.3
A24G G64U	6.61
C6U C12U	6.16
C6G G44U	8.75
C9G G26U	8.09
G7A A24G	6.73
C12U U29G	5.46
C6G G20A	6.35
A4G C6A	6.8
U10G G63C	43
G7U G42A	59
U23G U29A	5.6
U23G G48U	7.64
G7A A19U	8.57
G14U C33U	5.15
C6G A24G	5.79

Variant	Kd [nM]
C9G G63U	10.3
C6G G11U	5.8
A24U U41G	6.61
C33U G54A	6.14
C6G U22C	5.08
A8G G18A	6.78
U41G A67U	7
A31G G55A	9.56
G14A G16A	6.86
G11U A21G	7.69
A24G A39G	10.2
A5G C12U	6.51
A4U U22G	5.86
C6U A59G	69.1
U10C G11U	5.91
A8U G54A	11.3
C13G A19U	4.52
U10G G55A	8.64
G64A G65U	5.13
A24G C27U	6.16
C6G G16A	5.84
A4U A8U	6.22
C3U	5.55
G14U A15G	6.08

Variant	Kd [nM]
C6G G56A	8.34
U29G	4.93
A4U	5.39
A4C	6.33
A8G A46G	17.8
C9G G20A	6.64
G18U A24G	5.98
A5U C12U	6.37
A4G G42U	9.27
A4G G42A	45.2
U10G U29G	5.05
G7U G30U	7.92
A5U A8G	6.23
A5U A8U	6.78
U10A A15G	3.62
G11U U29G	6
G11U U29A	5.62
G11U U29C	6.7
C9G A19U	7.14
C6G C17G	5.02
A8G U29G	5.77
A19U U29G	5.71
C6U C9G	6.57
A4G C53A	6.64

Variant	Kd [nM]
A4G C53G	7.58
A4G G55C	8.07
A39U	23.5
U23G G32U	6.92
U23G U41A	66.7
U23G U41G	5.48
C6G A31G	6.87
C6U G11U	6.12
A21U U22G	5.31
U22C U41G	5.5
G11U G56A	10.8
A8G G11U	6.74
U23G C38A	35.2
G7U U22A	6.43
A8G G56A	10
G7U U60C	10.9
A4U U28C	7.47
U10G C13A	5.77
C6U U29G	5.8
G7U U29G	6.33
A4G C17A	4.31
U28C A59G	113
